Published values of several laboratories.
Protocols differ between the studies behind these lines.
Target: Calcium/calmodulin-dependent protein kinase type 1D (CAMK1D, Homo sapiens, UniProt Q8IU85)

`CC1=C(C#N)C(c2ccc3c(c2)c(NC(=O)c2ccccc2C)nn3C)C(C#N)=C(C)N1` has a remaining binding of 93% (cell-free assay, competition with immobilised ligand; 1 µM).
The remaining activity of `O=C(Nc1cnn(-c2csc(C(=O)NC3COC3)c2)c1)Nc1c(F)cccc1Cl` is reported as 99.6% (enzyme activity, inhibitor; 5 µM).
The remaining binding of `O=C(NCc1ncc(C(F)(F)F)cc1Cl)c1ccc2c(c1)C1(CCS(=O)(=O)CC1)[C@@H](C1CC1)N2S(=O)(=O)c1ccc(F)cc1` is reported as 99% (cell-free assay, competition with immobilised ligand; 1 µM).
For `Cn1c2c(c3ccc(Cl)c(Cl)c31)C(C#N)C1(CCNCC1)NC2=O` (racemic), the ΔTm was 1.2 °C (thermal stability, DSF; 10 µM).
`CNCc1ccccc1-c1csc([C@@H](C)Nc2nc(C)nc3cc(OC)c(OC)cc23)c1` gave a remaining binding of 100% (cell-free assay, competition with immobilised ligand; 1 µM).
With `Cc1ccc(C(=O)Nc2ccc(CN3CCN(C)CC3)c(C(F)(F)F)c2)cc1C#Cc1cnc2cccnn12` the remaining activity was 86% (enzyme activity, inhibitor; 23.5 nM).
`CCN1CCC2(CC1)NC(=O)c1c(c3ccc(Cl)c(Cl)c3n1C)C2C#N` (racemic) gave a ΔTm of -0.1 °C (thermal stability, DSF; 10 µM).
`COc1cc(-c2cn(C3CCc4ccccc4N(CC(F)(F)F)C3=O)nn2)ccc1-n1ccc(C)n1` (stereo not drawn) gave a remaining binding of 100% (cell-free assay, competition with immobilised ligand; 1 µM).
The remaining activity of `CC(C)(C)c1nc(-c2cccc(NS(=O)(=O)c3c(F)cccc3F)c2F)c(-c2ccnc(N)n2)s1` is reported as 116% (enzyme activity, inhibitor, radiometric; 1 µM).
The remaining signal of `C[S+]([O-])c1ccc(-c2nc(-c3ccncc3)c(-c3ccc(F)cc3)[nH]2)cc1` (stereo not drawn) is reported as 105% (cell-free assay; 0.5 µM).
The remaining signal of `Nc1ncnc2occ(-c3ccc(NC(=O)Nc4cc(C(F)(F)F)ccc4F)cc3)c12` is reported as 2.8% (cell-free assay, inhibitor; 20 µM).
`Cc1c(C(=O)O)cc(-c2ccc(C3CCNCC3)cc2)c2ccc(-c3ccc(C(F)(F)F)cc3)cc12` has a remaining binding of 100% (cell-free assay, competition with immobilised ligand; 1 µM).
`CC/C(=N\NC(=O)NCc1cccc(O)c1)c1ccc(O)c(C)c1O` has an inhibition of -3.5% (enzyme activity, inhibitor; 0.1 µM).
For `Cn1c2c(c3ccc(Cl)c(Cl)c31)C(C#N)C(C)(C)NC2=O` (stereo not drawn), the ΔTm was -0.6 °C (thermal stability, DSF; 10 µM).
`O=C1CCc2cc(Nc3cc(OC4CCOCC4)c([N+](=O)[O-])cc3Cl)ccc2N1` has a remaining binding of 100% (cell-free assay, competition with immobilised ligand; 1 µM).
With `Cn1c2c(Cl)c(Cl)ccc2c2cn[nH]c(=O)c21` the ΔTm was -0.1 °C (thermal stability, DSF; 10 µM).
With `O=C1Nc2ccc(Cl)cc2C1=Cc1cc(Cl)c(O)c(Cl)c1` the remaining signal was 104% (cell-free assay; 0.5 µM).
With `CN1CC(Oc2cnc(C#N)cc2-c2ccn3nc(NC(=O)C4CC4)cc3c2)C1` the inhibition was -2% (enzyme activity, inhibitor; 1 µM).
`COc1cc2ncnc(Nc3ccc(Oc4ccccc4)cc3C)c2cc1OC` gave an inhibition of 1% (enzyme activity, inhibitor; 1 µM).
The remaining signal of `O=C1NC(=O)c2cc(Nc3ccc(F)cc3)c(Nc3ccc(F)cc3)cc21` is reported as 78.1% (cell-free assay; 0.5 µM).
With `Cc1ccc(Nc2nccc(N(C)c3ccc4c(C)n(C)nc4c3)n2)cc1S(N)(=O)=O` the inhibition was 32% (enzyme activity, inhibitor; 10 µM).
For `CO[C@@H](C)c1c(Nc2ccc([C@@H](N(C)C(=O)C3CCS(=O)(=O)CC3)C(F)(F)F)cc2)cnc2cc(Cl)nn12`, the remaining binding was 100% (cell-free assay, competition with immobilised ligand; 1 µM).
With `Cc1cnc(NC2CCOCC2)nc1-n1cnc(C(=O)NC(CN)c2cc(F)cc(Cl)c2)c1` (stereo not drawn) the remaining activity was 84% (enzyme activity, inhibitor, radiometric; 1 µM).
`Cc1cc(NC(=O)c2cccc3cc(-c4cccc5[nH]nc(N)c45)ccc23)ccc1F` has an activity vs control of 102% (enzyme activity, inhibitor; 0.1 µM).
`CN1CCC2(CC1)NC(=O)c1c(c3ccc(Cl)c(Cl)c3n1C)C2C#N` (racemic) gave a ΔTm of -0.4 °C (thermal stability, DSF; 10 µM).
The inhibition of `COc1cccc2c(NCc3ccccc3)nc(-n3c(N)nc4ccccc43)nc12` is reported as 0% (target engagement in cells, inhibitor, chemoproteomics; 20 mM).
`COc1cc(Cl)c(C(=O)N[C@@H](CN[C@H]2CC[C@@H](N)CC2)Cc2ccc(C#N)cc2)cc1-c1ccc(CN[C@H](C)c2ccc(C)cc2)o1` has a remaining activity of 88% (enzyme activity, inhibitor; 1 µM).
For `COc1cc2ncnc(Nc3ccc(F)c(Cl)c3)c2cc1OCCCN1CCOCC1`, the remaining signal was 88.6% (cell-free assay; 0.5 µM).
`CN(C)C(=O)Cn1cc(-c2nc(C3(c4ccc(-c5cnc(N)nc5)cc4)CC3)no2)cn1` gave a remaining binding of 100% (cell-free assay, competition with immobilised ligand; 1 µM).
For `CNC(=O)c1cc(Oc2ccc(NC(=O)Nc3ccc(Cl)c(C(F)(F)F)c3)cc2)ccn1`, the inhibition was 11% (enzyme activity, inhibitor; 0.3 µM).
